Experimental data: ChEMBL document CHEMBL4190359, “Synthesis and Investigation of S-Substituted 2-Mercaptobenzoimidazoles as Inhibitors of Hedgehog Signaling” (ACS Med Chem Lett, 2017)
pIC50: −log10 of the molar value. The source made the active and inactive calls. The rule behind the calls is not given here.

Assays:
[1] = species: Homo sapiens; experiment: Inhibition of Hedgehog signaling pathway (unknown origin); details: concentration not given here
[2] = target: T1, Alkaline phosphatase, tissue-nonspecific isozyme (Homo sapiens) (UniProt P05186); experiment: Inhibition of recombinant human C-terminal His6-tagged alkaline phosphate activity (Leu18 to Ser502 residues) using CDP-star as substrate pretreated for 30 mins followed by substrate addition measured after 60 mins by luminescence assay
T1 sequence (whole entry): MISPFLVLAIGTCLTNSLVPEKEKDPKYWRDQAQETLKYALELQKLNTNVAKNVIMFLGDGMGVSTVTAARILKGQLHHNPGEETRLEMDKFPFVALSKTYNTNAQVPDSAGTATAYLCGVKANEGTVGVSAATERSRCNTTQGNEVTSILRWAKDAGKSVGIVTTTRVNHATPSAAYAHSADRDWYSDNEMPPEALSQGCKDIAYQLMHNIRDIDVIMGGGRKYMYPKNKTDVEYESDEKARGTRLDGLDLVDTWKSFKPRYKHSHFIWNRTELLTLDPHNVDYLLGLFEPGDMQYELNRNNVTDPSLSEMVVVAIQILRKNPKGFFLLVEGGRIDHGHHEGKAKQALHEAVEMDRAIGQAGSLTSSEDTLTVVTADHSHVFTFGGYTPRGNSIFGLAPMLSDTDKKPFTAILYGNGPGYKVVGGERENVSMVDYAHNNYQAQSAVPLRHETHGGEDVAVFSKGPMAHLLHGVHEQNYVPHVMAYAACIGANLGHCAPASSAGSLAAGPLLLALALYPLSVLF

[3] = Cytotoxicity against mouse C3H10T1/2 cells assessed as cell viability by CellTiter-Glo assay; format: cell-based, C3H 10T1/2; parameters: concentration or dose not given beside the values; details: read-out: Activity
[4] = (§1) Inhibition of Hedgehog signaling pathway in mouse C3H10T1/2 cells assessed as reduction in purmorphamine-induced increase in alkaline phosphatase level using CDP-star as substrate pretreated for 1 hr followed by purmorphamine addition measured after 5 days by luminescence assay; format: cell-based; details: for pIC50: Mus musculus, C3H 10T1/2, read-out: IC50
Method in brief: (§2)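 Osteogenesis assay in multipotent C3H/10T1/2 mesenchymal progenitor cells; differentiation to osteoblasts driven by SMO agonist purmorphamine; read-out is induced alkaline phosphatase expression; IC50 derived from reduction of this signal.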

[5] = Cytotoxicity against mouse Shh Light2 cells assessed as cell viability by CellTiter Glo assay; format: cell-based, Shh Light II; parameters: concentration or dose not given beside the values; details: read-out: Activity
[6] = Inhibition of Hedgehog signaling in mouse Shh Light2 cells assessed as reduction in purmorphamine-induced Gli mediated transcriptional activity pretreated for 1 hr followed by purmorphamine addition measured after 48 hrs by luciferase reporter gene assay; format: cell-based; details: for pIC50: Mus musculus, Shh Light2, read-out: IC50
[7] = species: Mus musculus; experiment: as §1; format: cell-based; method in brief: as §2
[8] = test system: Shh Light II; experiment: Cytotoxicity against mouse Shh Light2 cells by CellTiter Glo assay; format: cell-based
[9] = test system: C3H 10T1/2; experiment: Cytotoxicity against mouse C3H10T1/2 cells by CellTiter-Glo assay; format: cell-based

SMILES	inhibition [1]	inhibition [2]	viability [3]	pIC50 [4]	viability [5]	pIC50 [6]	IC50 [4]	inhibition [7]	pIC50 [8]	pIC50 [9]	IC50 [6]
CCOC(=O)CCCn1c(SCCOc2c(F)cccc2F)nc2ccccc21	12%	–	–	–	–	–	–	–	–	–	–
Cc1ccc(C)c(OCCSc2nc3ccccc3[nH]2)c1	–	inactive	> 80%	5.19	–	–	–	–	–	–	–
Clc1cc(Cl)c(SCCSc2nc3ccccc3[nH]2)cc1Cl	–	inactive	> 80%	5.24	–	–	–	–	–	–	–
Cc1cccc(C)c1OCCCSc1nc2ccccc2[nH]1	–	inactive	> 80%	5.25	> 80%	5.39	–	–	–	–	–
Clc1ccc(SCCCSc2nc3ccccc3[nH]2)cc1	–	inactive	> 80%	5.55	> 80%	< 5.00	–	–	–	–	–
Cc1cccc(OCCCSc2nc3ccccc3[nH]2)c1	–	inactive	> 80%	–	–	–	Not Active	–	–	–	–
CC(C)c1ccccc1OCCSc1nc2ccccc2[nH]1	–	inactive	> 80%	< 5.00	–	–	–	–	–	–	–
Cc1cccc(C)c1OCCSc1nc2ccccc2[nH]1	–	inactive	> 80%	5.75	> 80%	5.50	–	Dose-dependent effect	–	–	–
Cc1cc(OCCSc2nc3ccccc3[nH]2)ccc1Cl	–	inactive	> 80%	5.59	> 80%	5.10	–	–	–	–	–
COc1ccc(SCCSc2nc3ccccc3[nH]2)cc1	–	inactive	> 80%	5.25	> 80%	5.45	–	–	–	–	–
Cc1ccc(OCCCSc2nc3ccccc3[nH]2)cc1	–	inactive	> 80%	5.20	–	–	–	–	–	–	–
Cc1ccc2nc(NCCOc3c(C)cccc3C)sc2c1	–	inactive	> 80%	< 5.00	–	–	–	–	–	–	–
Cc1ccc2nc(NCCOc3ccccc3)sc2c1	–	inactive	> 80%	–	–	–	Not Active	–	–	–	–
CC(C)c1cccc(OCCSc2nc3ccccc3[nH]2)c1	–	inactive	> 80%	5.04	–	–	–	–	–	–	–
CS(=O)(=O)c1ccc(C(=O)Nc2ccc(Cl)c(-c3ccccn3)c2)c(Cl)c1 [VISMODEGIB]	–	inactive	> 80%	6.85	> 80%	6.01	–	–	–	–	–
c1ccc2cc(OCCSc3nc4ccccc4[nH]3)ccc2c1	–	inactive	> 80%	5.35	> 80%	5.14	–	–	–	–	–
Oc1ccc(OCCSc2nc3ccccc3[nH]2)cc1	–	inactive	–	5.65	–	5.09	–	–	5.11	5.15	–
Cc1ccc(C)c(OCCSc2nc3ccccc3[nH]2)c1C	–	inactive	> 80%	5.54	–	–	–	–	–	–	–
Fc1ccccc1OCCSc1nc2ccccc2[nH]1	–	inactive	> 80%	5.63	–	–	–	–	–	–	–
Cc1ccccc1OCCSc1nc2ccccc2[nH]1	–	inactive	> 80%	5.37	> 80%	5.16	–	–	–	–	–
c1ccc(-c2ccc(OCCSc3nc4ccccc4[nH]3)cc2)cc1	–	inactive	> 80%	–	–	–	Not Active	–	–	–	–
Cc1cccc(SCCSc2nc3ccccc3[nH]2)c1	–	inactive	> 80%	5.51	> 80%	5.46	–	–	–	–	–
COc1ccccc1OCCSc1nc2ccccc2[nH]1	–	inactive	> 80%	5.58	–	–	–	–	–	–	–
COC(=O)c1cccc(OCCSc2nc3ccccc3[nH]2)c1	–	inactive	> 80%	–	> 80%	–	Not Active	–	–	–	Not Active
c1ccc(OCCSc2nc3ccccc3[nH]2)cc1	–	inactive	> 80%	5.65	> 80%	5.05	–	–	–	–	–
Cc1cccc(OCCSc2nc3ccccc3[nH]2)c1	–	inactive	> 80%	5.68	> 80%	5.29	–	–	–	–	–
O=[N+]([O-])c1cccc(OCCSc2nc3ccccc3[nH]2)c1	–	inactive	> 80%	5.35	> 80%	5.19	–	–	–	–	–
Cc1ccc(OCCSc2nc3ccccc3[nH]2)c([N+](=O)[O-])c1	–	inactive	> 80%	–	–	–	Not Active	–	–	–	–
